Experimental data from ChEMBL document CHEMBL2150936, “Anticancer activity of small amphipathic β²,²-amino acid derivatives” (Eur J Med Chem, 2012).
The source made the active and inactive calls. No cut-off for these calls is given here.

Key:
MOLT-4 = assay: Cytotoxicity against human MOLT4 cells after 4 hrs by MTT assay; format: functional, cell-based; settings: MOLT-4, 4 h
MDA-MB-231 = assay: Cytotoxicity against human MDA-MB-231 cells after 4 hrs by MTT assay; format: functional, cell-based; settings: MDA-MB-231, 4 h
MDA-MB-468 = assay: Cytotoxicity against human MDA-MB-468 cells after 4 hrs by MTT assay; format: functional, cell-based; settings: MDA-MB-468, 4 h
Ramos [1] = assay: Cytotoxicity against human Ramos cells after 4 hrs by MTT assay; format: functional, cell-based
In short: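 Ramos Burkitt's lymphoma cells, kept in suspension in RPMI 1640 with 10% FBS, were seeded at 4 × 10^5 cells/ml in serum-free RPMI 1640. Compounds in RPMI-1640 were added immediately, then 4 h at 37 °C, 5% CO2. MTT was added for a further 2 h, formazan dissolved in acidic isopropanol (0.04 N HCl), and A590 read. Survival was calculated against untreated medium control; 1% Triton X-100 served as positive control.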

OVCAR-8 = assay: Cytotoxicity against human OVCAR8 cells after 4 hrs by MTT assay; format: functional, cell-based; settings: OVCAR-8, 4 h
SF-268 = assay: Cytotoxicity against human SF268 cells after 4 hrs by MTT assay; format: functional, cell-based; settings: SF-268, 4 h
UACC-62 = assay: Cytotoxicity against human UACC62 cells after 4 hrs by MTT assay; format: functional, cell-based; settings: UACC-62, 4 h
SW-620 = assay: Cytotoxicity against human SW620 cells after 4 hrs by MTT assay; format: functional, cell-based; settings: SW-620, 4 h
786-0 = assay: Cytotoxicity against human 786-0 cells after 4 hrs by MTT assay; format: functional, cell-based; settings: 786-0, 4 h
DU-145 = assay: Cytotoxicity against human DU145 cells after 4 hrs by MTT assay; format: functional, cell-based; settings: DU-145, 4 h
SR = assay: Cytotoxicity against human SR cells after 4 hrs by MTT assay; format: functional, cell-based
SK-OV-3 = assay: Cytotoxicity against human SKOV3 cells after 4 hrs by MTT assay; format: functional, cell-based; settings: SK-OV-3, 4 h
A498 = assay: Cytotoxicity against human A498 cells after 4 hrs by MTT assay; format: functional, cell-based; settings: A498, 4 h
IGROV-1 = assay: Cytotoxicity against human IGROV1 cells after 4 hrs by MTT assay; format: functional, cell-based; settings: IGROV-1, 4 h
COLO 205 = assay: Cytotoxicity against human COLO205 cells after 4 hrs by MTT assay; format: functional, cell-based; settings: COLO 205, 4 h
A549 = assay: Cytotoxicity against human A549 cells after 4 hrs by MTT assay; format: functional, cell-based; settings: A549, 4 h
EKVX = assay: Cytotoxicity against human EKVX cells after 4 hrs by MTT assay; format: functional, cell-based
HCT-116 = assay: Cytotoxicity against human HCT116 cells after 4 hrs by MTT assay; format: functional, cell-based; settings: HCT-116, 4 h
HT-29 = assay: Cytotoxicity against human HT-29 cells after 4 hrs by MTT assay; format: functional, cell-based; settings: HT-29, 4 h
SF-295 = assay: Cytotoxicity against human SF295 cells after 4 hrs by MTT assay; format: functional, cell-based; settings: SF-295, 4 h
MCF7 = assay: Cytotoxicity against human MCF7 cells after 4 hrs by MTT assay; format: functional, cell-based; settings: MCF7, 4 h
SNB-19 = assay: Cytotoxicity against human SNB19 cells after 4 hrs by MTT assay; format: functional, cell-based; settings: SNB-19, 4 h
HL-60 = assay: Cytotoxicity against human HL60 cells after 4 hrs by MTT assay; format: functional, cell-based; settings: HL-60, 4 h
Ramos [2] = assay: Induction of apoptosis in human Ramos cells assessed as disruption of mitochondrial potential after 1 hr by TMRE based flow cytometry; format: functional, cell-based
KM12 = assay: Cytotoxicity against human KM12 cells after 4 hrs by MTT assay; format: functional, cell-based; settings: KM12, 4 h
CCRF-CEM = assay: Cytotoxicity against human CCRF-CEM cells after 4 hrs by MTT assay; format: functional, cell-based
NCI/ADR-RES = assay: Cytotoxicity against human NCI/ADR-RES cells after 4 hrs by MTT assay; format: functional, cell-based
MDA-MB-435 = assay: Cytotoxicity against human MDA-MB-435 cells after 4 hrs by MTT assay; format: functional, cell-based; settings: MDA-MB-435, 4 h
[3] = Cytotoxicity against human […] cells after 4 hrs by MTT assay; format: functional, cell-based
HOP-92 = assay: Cytotoxicity against human HOP92 cells after 4 hrs by MTT assay; format: functional, cell-based; settings: HOP-92, 4 h
MRC5 = assay: Cytotoxicity against human MRC5 cells after 4 hrs by MTT assay; format: cell-based; settings: MRC5, 4 h
In short: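 MRC-5 embryonic lung fibroblast monolayers in MEM with 10% FBS were seeded at 1 × 10^5 cells/ml, grown overnight, then medium was replaced with compound solution. Exposure was 4 h at 37 °C, 5% CO2, then MTT for 2 h. Formazan was dissolved in acidic isopropanol (0.04 N HCl) and absorbance read at 590 nm. Background-corrected viability was taken relative to medium-only control, with Triton X-100 as positive control.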

HCC 2998 = assay: Cytotoxicity against human HCC2998 cells after 4 hrs by MTT assay; format: functional, cell-based; settings: HCC 2998, 4 h
[4] = read-out: LC50 (the source's name)

For `NCCNC(=O)C(CN)(Cc1ccc2ccccc2c1)Cc1ccc2ccccc2c1`, the IC50 (MOLT-4) was 1.41 µM, the TGI (MOLT-4) was 2.69 µM and the IC50 (MDA-MB-231) was 3.02 µM. It also gave a TGI (MDA-MB-231) of 3.09 µM, a CC50 (MDA-MB-231; [4]) of 6.03 µM and an IC50 (MDA-MB-468) of 2.75 µM. For the same compound, the TGI (MDA-MB-468) was 2.95 µM, the CC50 (MDA-MB-468; [4]) was 6.17 µM and the IC50 (Ramos [1]) was 4.1 µM. The IC50 (OVCAR-8) was 3.39 µM, the TGI (OVCAR-8) was 3.72 µM and the CC50 (OVCAR-8; [4]) was 7.24 µM. For the same compound, the IC50 (SF-268) was 2.82 µM, the TGI (SF-268) was 3.02 µM and the CC50 (SF-268; [4]) was 6.03 µM. For the same compound, the IC50 (UACC-62) was 3.31 µM, the TGI (UACC-62) was 3.31 µM and the CC50 (UACC-62; [4]) was 5.75 µM. For the same compound, the IC50 (SW-620) was 0.35 µM, the TGI (SW-620) was 0.83 µM and the CC50 (SW-620; [4]) was 3.39 µM. The IC50 (786-0) was 3.16 µM, the TGI (786-0) was 3.31 µM and the CC50 (786-0; [4]) was 6.31 µM. The IC50 (DU-145) was 2.57 µM, the TGI (DU-145) was 2.82 µM and the CC50 (DU-145; [4]) was 5.37 µM. It also gave an IC50 (SR) of 0.35 µM, a TGI (SR) of 0.62 µM and an IC50 (SK-OV-3) of 3.02 µM. The TGI (SK-OV-3) was 3.02 µM, the CC50 (SK-OV-3; [4]) was 5.5 µM and the IC50 (A498) was 2.82 µM. For the same compound, the TGI (A498) was 2.34 µM, the CC50 (A498; [4]) was 5.01 µM and the IC50 (IGROV-1) was 3.16 µM. It also gave a TGI (IGROV-1) of 3.24 µM, a CC50 (IGROV-1; [4]) of 7.24 µM and an IC50 (COLO 205) of 0.34 µM. It also gave a TGI (COLO 205) of 0.35 µM, a CC50 (COLO 205; [4]) of 0.69 µM and an IC50 (A549) of 2.51 µM. It also gave a TGI (A549) of 2.88 µM, a CC50 (A549; [4]) of 5.75 µM and an IC50 (EKVX) of 2.69 µM. For the same compound, the TGI (EKVX) was 2.88 µM, the CC50 (EKVX; [4]) was 6.17 µM and the IC50 (HCT-116) was 0.65 µM. For the same compound, the TGI (HCT-116) was 1.74 µM, the CC50 (HCT-116; [4]) was 4.37 µM and the IC50 (HT-29) was 0.41 µM. The TGI (HT-29) was 1.02 µM, the CC50 (HT-29; [4]) was 4.07 µM and the IC50 (SF-295) was 2.51 µM. It also gave a TGI (SF-295) of 2.69 µM, a CC50 (SF-295; [4]) of 5.75 µM and an IC50 (MCF7) of 1.35 µM. The TGI (MCF7) was 2.24 µM, the CC50 (MCF7; [4]) was 5.5 µM and the IC50 (SNB-19) was 2.95 µM. The TGI (SNB-19) was 3.02 µM, the CC50 (SNB-19; [4]) was 5.62 µM and the IC50 (HL-60) was 0.48 µM. The TGI (HL-60) was 1.38 µM, the Activity (Ramos [2]) was “Active” and the IC50 (KM12) was 0.74 µM. For the same compound, the TGI (KM12) was 1.7 µM, the CC50 (KM12; [4]) was 4.57 µM and the IC50 (CCRF-CEM) was 2.24 µM. The TGI (CCRF-CEM) was 3.39 µM, the CC50 (CCRF-CEM; [4]) was 9.12 µM and the IC50 (NCI/ADR-RES) was 3.16 µM. It also gave a TGI (NCI/ADR-RES) of 3.31 µM, a CC50 (NCI/ADR-RES; [4]) of 6.46 µM and an IC50 (MDA-MB-435) of 1.02 µM. It also gave a TGI (MDA-MB-435) of 2 µM, a CC50 (MDA-MB-435; [4]) of 5.62 µM and an IC50 [3] of 3.63 µM. It also gave a TGI [3] of 4.57 µM, an IC50 (HOP-92) of 3.72 µM and a TGI (HOP-92) of 3.47 µM. For the same compound, the CC50 (HOP-92; [4]) was 7.24 µM, the EC50 (MRC5) was 22 µM and the IC50 (HCC 2998) was 0.59 µM. It also gave a TGI (HCC 2998) of 1.26 µM and a CC50 (HCC 2998; [4]) of 3.98 µM.
